According to ChEMBL document CHEMBL6115053, “Optimization and Characterization of N-Acetamide Indoles as Antimalarials That Target PfATP4” (J Med Chem, 2025):
Converted amounts (≈) assume the structure as drawn. The source made the active and inactive calls. No cut-off for these calls is given here.

Key:
[1] = (§1) Cytotoxicity against human HepG2 cells assessed as inhibition of cell growth incubated for 48 hrs by celltiterglo assay; type: toxicity, cell-based; settings: HepG2 cells
[2] = system: Plasmodium falciparum; experiment: Antiplasmodial activity against asexual Plasmodium falciparum 3D7 infected in human […] cells assessed as reduction in parasite growth measured for 72 hrs by LDH assay; type: functional, organism-based; settings: 3D7, 72 h
[3] = system: Plasmodium falciparum; experiment: Antiplasmodial activity against N-(2,6-difluorophenyl)-2-(6-(5-methyl-1,3,4-oxadiazol-2-yl)-1H-indol-1-yl)acetamide-resistant Plasmodium falciparum Dd2 harboring plasmodium falciparum ATP4 D425E mutant by SYBR green staining based analysis; type: functional, organism-based
[4] = system: Plasmodium falciparum; experiment: Antiplasmodial activity against multidrug-resistant Plasmodium falciparum Dd2 harboring plasmodium falciparum ATP4 I398F/P990R/D1247Y mutant by SYBR green staining based analysis; type: functional, organism-based
[5] = system: Plasmodium falciparum; experiment: Antiplasmodial activity against N-(2,6-difluorophenyl)-2-(6-(5-methyl-1,3,4-oxadiazol-2-yl)-1H-indol-1-yl)acetamide-resistant Plasmodium falciparum Dd2 harbouring ATP4 genome with 2.8 fold CNV by SYBR green staining based analysis; type: functional, organism-based
[6] = system: Plasmodium falciparum; experiment: Antimalarial activity against Plasmodium falciparum NF54 infected assessed as inhibition of male gamete formation incubated for 48 hrs by automated bright field microscopic analysis; type: functional, organism-based; settings: NF54, 48 h
[7] = system: Plasmodium falciparum; experiment: Antimalarial activity against synchronized-ring stage Plasmodium falciparum 3D7 assessed as reduction in parasitemia at 10 times EC50 measured at 72 hrs post-treatment by LDH assay; type: functional, organism-based
Summary of the method: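 Parasite reduction ratio assay in P. falciparum 3D7 with an LDH read-out. Means and SDs were taken from three replicate experiments.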

[8] = system: Plasmodium falciparum; experiment: Antiplasmodial activity against multidrug-resistant Plasmodium falciparum Dd2 harboring plasmodium falciparum ATP4 G358S mutant by SYBR green staining based analysis; type: functional, organism-based
[9] = system: Plasmodium falciparum; experiment: Antiplasmodial activity against W454-resistant population 3 Plasmodium falciparum 3D7 harboring Plasmodium falciparum ATP4 L928F mutant by LDH assay; type: functional, organism-based
[10] = system: Plasmodium falciparum; experiment: Antiplasmodial activity against W454-resistant population 2 Plasmodium falciparum 3D7 harboring Plasmodium falciparum ATP4 L928F mutant by LDH assay; type: functional, organism-based
[11] = system: Plasmodium falciparum; experiment: Antimalarial activity against Plasmodium falciparum NF54 infected assessed as inhibition of female gamete formation incubated for 48 hrs by automated bright field microscopic analysis; type: functional, organism-based; settings: NF54, 48 h
[12] = system: Plasmodium knowlesi; experiment: Antiplasmodial activity against wild type Plasmodium knowlesi YH1 incubated for 30 hrs by SYBR staining based flow cytometry assay; type: functional, organism-based; settings: YH1, 30 h
[13] = system: Plasmodium falciparum; experiment: Antimalarial activity against trophozoite stage Plasmodium falciparum 3D7 at 10 times EC50 incubated for 48 hrs by SYBR Green dye based analysis; type: functional, organism-based
[14] = system: Plasmodium falciparum; experiment: Antimalarial activity against trophozoite stage Plasmodium falciparum 3D7 assessed as reduction in parasitemia at 10 times EC50 incubated for 24 hrs by SYBR Green dye based analysis; type: functional, organism-based
[15] = system: HepG2; experiment: Cytotoxicity against human HepG2 cells; type: functional
[16] = system: Plasmodium falciparum; experiment: Antiplasmodial activity against multidrug resistant Plasmodium falciparum W2mef incubated for 48 hrs by SYBR staining based fluorometer assay; type: functional, organism-based
[17] = system: Plasmodium falciparum; experiment: Antiplasmodial activity against multi-drug resistant Plasmodium falciparum Dd2; type: functional, organism-based
[18] = system: Plasmodium falciparum; experiment: Antiplasmodial activity against W454-resistant population 1 Plasmodium falciparum 3D7 harboring Plasmodium falciparum ATP4 L928F mutant by LDH assay; type: functional, organism-based
[19] = molecular target: T1, P-type sodium-transporting ATPase4 (Plasmodium falciparum (isolate 3D7)) (UniProt A0A143ZZK9); experiment: Inhibition of Plasmodium falciparum 3D7 ATP4 assessed as increase in Na+ concentration in parasite cytosol upto 1000 nM measured for 60 mins; type: subcellular
T1 sequence (whole entry): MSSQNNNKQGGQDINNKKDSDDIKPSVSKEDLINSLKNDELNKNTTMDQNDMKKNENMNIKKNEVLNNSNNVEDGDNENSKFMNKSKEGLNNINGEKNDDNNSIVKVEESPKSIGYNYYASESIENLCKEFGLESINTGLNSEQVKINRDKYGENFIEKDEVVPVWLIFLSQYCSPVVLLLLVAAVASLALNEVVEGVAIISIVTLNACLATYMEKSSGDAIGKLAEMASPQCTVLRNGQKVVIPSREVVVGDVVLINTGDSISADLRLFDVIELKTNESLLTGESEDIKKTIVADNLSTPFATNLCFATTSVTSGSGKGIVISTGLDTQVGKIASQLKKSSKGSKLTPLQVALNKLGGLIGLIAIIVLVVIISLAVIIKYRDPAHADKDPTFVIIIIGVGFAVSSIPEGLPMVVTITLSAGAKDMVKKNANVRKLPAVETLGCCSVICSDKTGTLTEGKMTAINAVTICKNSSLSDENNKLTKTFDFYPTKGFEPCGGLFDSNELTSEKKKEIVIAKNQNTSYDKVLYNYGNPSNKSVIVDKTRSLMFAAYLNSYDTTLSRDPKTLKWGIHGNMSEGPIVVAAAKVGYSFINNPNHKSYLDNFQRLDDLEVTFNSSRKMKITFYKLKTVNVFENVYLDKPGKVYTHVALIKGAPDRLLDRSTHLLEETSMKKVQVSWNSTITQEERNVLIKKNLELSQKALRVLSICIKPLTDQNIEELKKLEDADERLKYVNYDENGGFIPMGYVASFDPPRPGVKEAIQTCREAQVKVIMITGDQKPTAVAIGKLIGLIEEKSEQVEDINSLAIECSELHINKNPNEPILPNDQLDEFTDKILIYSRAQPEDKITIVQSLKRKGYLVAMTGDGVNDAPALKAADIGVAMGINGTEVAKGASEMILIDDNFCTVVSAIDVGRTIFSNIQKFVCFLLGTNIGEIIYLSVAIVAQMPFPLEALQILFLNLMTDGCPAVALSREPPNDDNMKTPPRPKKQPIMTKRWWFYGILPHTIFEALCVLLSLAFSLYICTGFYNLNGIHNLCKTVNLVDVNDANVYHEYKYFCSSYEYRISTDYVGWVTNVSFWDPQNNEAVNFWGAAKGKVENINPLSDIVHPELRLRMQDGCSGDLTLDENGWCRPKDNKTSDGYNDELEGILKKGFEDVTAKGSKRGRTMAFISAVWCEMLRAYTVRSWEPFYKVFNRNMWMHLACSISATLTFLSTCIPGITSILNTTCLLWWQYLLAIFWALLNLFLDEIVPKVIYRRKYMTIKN

[20] = system: Plasmodium falciparum; experiment: Antiplasmodial activity against Plasmodium falciparum 3D7 infected in human […] cells incubated for 72 hrs; type: functional, organism-based; settings: 3D7, 72 h
[21] = molecular target: T2, P-type sodium-transporting ATPase4 (Plasmodium falciparum (isolate 3D7), UniProt A0A143ZZK9); experiment: Inhibition of Plasmodium falciparum 3D7 ATP4 assessed as increase in Na+ concentration in parasite cytosol measured for 60 mins; type: subcellular
T2 sequence (A0A143ZZK9 whole entry): T1 sequence (whole entry)

[22] = system: Plasmodium falciparum; experiment: Antiplasmodial activity against multidrug resistant Plasmodium falciparum Cam3.1 incubated for 48 hrs by SYBR staining based fluorometer assay; type: functional, organism-based; settings: Cam3.1, 48 h
[23] = system: Plasmodium falciparum; experiment: Antiplasmodial activity against Plasmodium falciparum 3D7 infected in human […] cells; type: functional, organism-based
[24] = Metabolic stability in human liver microsome assessed as intrinsic clearance; type: ADME; settings: microsomes
[25] = system: HepG2; experiment: as §1; type: toxicity, cell-based; settings: hepg2, 48 h
[26] = Lipophilicity, logD of compound at pH 7.4 by shake-flask method; type: physicochemical; settings: buffer
[27] = system: Plasmodium falciparum; experiment: Antiplasmodial activity against Plasmodium falciparum 3D7 infected in RBC assessed as reduction in parasite growth measured for 8 hrs by Giemsa-staining based microscopic analysis; type: functional, organism-based
Summary of the method: (§2)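 Giemsa-stained thin smears were read at 8 h and the percentages of extracellular and intracellular parasites counted, compared with untreated parasites at 0 h.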

[28] = system: Plasmodium falciparum; experiment: Antiplasmodial activity against Plasmodium falciparum 3D7 infected in RBC assessed as reduction in extracellular parasite growth measured for 8 hrs by Giemsa-staining based microscopic analysis; type: functional; parameters: scale not given: the % may be the effect or the level left; summary of the method: as §2
[29] = Metabolic stability in mouse liver microsome assessed as intrinsic clearance; type: ADME; settings: microsomes
[30] = Aqueous solubility in PBS buffer at pH 7.4; type: physicochemical
[31] = system: Plasmodium falciparum; experiment: Antiplasmodial activity against N-(2,6-difluorophenyl)-2-(6-(5-methyl-1,3,4-oxadiazol-2-yl)-1H-indol-1-yl)acetamide-resistant Plasmodium falciparum Dd2 harboring plasmodium falciparum ATP4 F156L mutant by SYBR green staining based analysis; type: functional, organism-based
[32] = Metabolic stability in rat hepatocyte […] assessed as intrinsic clearance measured per 10^6 cells; type: ADME, cell-based; settings: hepatocytes
[33] = molecular target: T1, P-type sodium-transporting ATPase4 (Plasmodium falciparum (isolate 3D7)); experiment: Inhibition of Plasmodium falciparum 3D7 ATP4 assessed as reduction in Na+-ATPase activity at 2 uM incubated for 10 mins under high [Na+] condition in absence of KAE609
[34] = molecular target: T2, P-type sodium-transporting ATPase4; experiment: Inhibition of Plasmodium falciparum 3D7 ATP4
[35] = system: Plasmodium falciparum; experiment: Antiplasmodial activity against wild type Plasmodium falciparum 3D7 incubated for 48 hrs; type: functional, organism-based; settings: 3D7, 48 h
[36] = system: Plasmodium falciparum; experiment: Antiplasmodial activity against multidrug resistant Plasmodium falciparum 7G8 incubated for 48 hrs by SYBR staining based fluorometer assay; type: functional, organism-based; settings: 7G8, 48 h

| SMILES | EC50 [2] | EC50 [3] | EC50 [4] | EC50 [5] | EC50 [6] | EC50 [8] | EC50 [9] | EC50 [10] | EC50 [11] | EC50 [12] | Activity [13] | CC50 [15] | EC50 [16] | EC50 [17] | EC50 [18] | inhibition [19] | EC50 [20] | IC50 [21] | EC50 [22] | intrinsic clearance (CLint) [24] | further results |
| --- | --- | --- | --- | --- | --- | --- | --- | --- | --- | --- | --- | --- | --- | --- | --- | --- | --- | --- | --- | --- | --- |
| Cc1nc(-c2ccc3ccn(CC(=O)Nc4ccccc4Cl)c3c2)no1 | 955 nM | – | – | – | – | – | – | – | – | – | – | – | – | – | – | – | – | – | – | – | CC50 at 48 h [1]: > 40000 nM |
| CCc1nnc(-c2ccc3ccn(CC(=O)Nc4cc(OC)c(OC)c(OC)c4)c3c2)o1 | – | 241 nM | 238 nM | 290 nM | 7400 nM | 1370 nM | 1800 nM | 1990 nM | 7200 nM | 431 nM | Active | > 40000 nM | 272 nM | 320 nM | 1940 nM | Active | 123 nM | ~400 nM | 381 nM | – | Activity [7]: Active; Activity [14]: Active |
| Cc1nnc(-c2ccc3ccn(CC(=O)Nc4ccccc4Cl)c3c2)o1 | 667 nM | 786 nM | 2540 nM | 901 nM | 3600 nM | 1280 nM | > 10000 nM | > 10000 nM | 5000 nM | – | Active | > 40000 nM | – | – | > 10000 nM | Active | 569 nM | ~400 nM | – | > 462 µL/min/mg | EC50 [23]: 667 nM; CC50 [25]: > 40000 nM; logD [26]: 3.1; Activity [27]: Active; Activity [28]: 3.5%; intrinsic clearance (CLint) [29]: 410 µL/min/mg; solubility kinetic [30]: 10.9 µM (≈ 4 µg/mL); EC50 [31]: 1160 nM; intrinsic clearance (CLint) [32]: > 92 uL/min/10^6 cells |
| Cn1cc(-c2ccc3ccn(CC(=O)Nc4ccccc4Cl)c3c2)cn1 | 593 nM | 892 nM | 2510 nM | 1160 nM | – | 1650 nM | – | – | – | 661 nM | Active | – | 279 nM | 385 nM | – | – | 409 nM | – | 476 nM | > 462 µL/min/mg | inhibition [33]: Active; CC50 [25]: > 40000 nM; logD [26]: 3.6; IC50 [34]: 790 nM; EC50 [35]: 236 nM; solubility kinetic [30]: 4.1 µM (≈ 1.5 µg/mL); EC50 [31]: 803 nM; EC50 [36]: 526 nM; intrinsic clearance (CLint) [32]: 91 uL/min/10^6 cells |
